Data as given in ChEMBL document CHEMBL1155040, “Potency and selectivity of trifluoroacetylimino and pyrazinoylimino nicotinic insecticides and their fit at a unique binding site niche” (J Med Chem, 2008).
Values after ≈ are worked out from the molar mass of the structure shown.

Key:
[1] = Toxicity in ip dosed Swiss Webster mouse; format: organism-based; conditions: in vivo
Procedure, shortened: (§1)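 Male albino Swiss-Webster mice (25-30 g) were dosed intraperitoneally. Results are LD50 in mg/kg, or percent lethality at the indicated dose, which was the maximum allowed by solubility in the vehicle.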

[2] = (§2) Displacement of [3H]IMI from nAChR in Drosophila brain
Procedure, shortened: (§3)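 IC50 (nM, ± SD) for displacing [³H]IMI binding to native nAChR from Drosophila brain.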

[3] = target: Neuronal acetylcholine receptor subunit alpha-4 (Gallus gallus, UniProt P09482+P09484); assay: Displacement of [3H]nicotine from chick alpha4beta2 nAChR
Chain of Neuronal acetylcholine receptor subunit alpha-4 (P09482 whole entry, one chain of several): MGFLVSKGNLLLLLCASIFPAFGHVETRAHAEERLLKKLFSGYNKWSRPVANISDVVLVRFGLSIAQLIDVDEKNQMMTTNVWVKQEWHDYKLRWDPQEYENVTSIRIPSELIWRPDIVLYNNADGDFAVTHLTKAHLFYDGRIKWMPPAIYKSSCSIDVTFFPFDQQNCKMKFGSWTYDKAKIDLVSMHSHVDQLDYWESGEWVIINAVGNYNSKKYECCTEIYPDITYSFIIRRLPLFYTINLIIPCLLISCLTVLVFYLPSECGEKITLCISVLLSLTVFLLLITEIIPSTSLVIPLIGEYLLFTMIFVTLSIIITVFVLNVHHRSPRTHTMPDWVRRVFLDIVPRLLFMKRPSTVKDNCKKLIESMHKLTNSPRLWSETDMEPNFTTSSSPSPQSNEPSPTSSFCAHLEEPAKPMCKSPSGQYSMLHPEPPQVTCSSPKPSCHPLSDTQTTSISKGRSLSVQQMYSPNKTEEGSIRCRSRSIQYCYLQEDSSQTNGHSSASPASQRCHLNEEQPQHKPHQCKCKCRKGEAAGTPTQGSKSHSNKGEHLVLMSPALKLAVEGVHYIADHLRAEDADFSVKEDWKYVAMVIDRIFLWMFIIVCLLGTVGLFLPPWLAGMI
Procedure, shortened: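 Radioligand displacement used [³H]nicotine with chick α4β2 nAChR. Values are IC50 ± SD in nM.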

[4] = Displacement of [3H]IMI from peach-potato aphid alpha2/rat beta2 nAChR hybrid recombinant receptor
Musca domestica [5] = assay: Insecticidal activity against intrathoracically dosed houseflies at >10 um/g; format: functional
Procedure, shortened: (§4)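 Adult female houseflies were dosed by intrathoracic injection or topical application, either without or with topical pretreatment with the P450 inhibitor synergist O-propyl O-(2-propynyl)phenylphosphonate (100 µg/g) before the test chemical. Where no LD50 was obtained, percent mortality at the indicated dose is given.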

Musca domestica [6] = assay: Insecticidal activity against houseflies; format: functional; procedure, shortened: as §4
Culex quinquefasciatus [7] = assay: Mosquito Larvicidal activity against premethrin-susceptible fourth instar Culex quinquefasciatus CQ1 after 24 hrs; format: functional; conditions: CQ1, 24 h
Procedure, shortened: (§5)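 Larvicidal test on fourth-instar Culex quinquefasciatus, using the susceptible CQ1 colony and the permethrin-resistant Marin colony, with 24 h exposure.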

Culex quinquefasciatus [8] = assay: Mosquito Larvicidal activity against premethrin-resistant fourth instar Culex quinquefasciatus Marin after 24 hrs; format: functional; procedure, shortened: as §5
[9] = Lipophilicity, log P of the compound; format: physicochemical; conditions: octanol/water
Mus musculus [10] = assay: Toxicity in Swiss Webster mouse at >24 mg/kg, ip; format: organism-based; conditions: in vivo; procedure, shortened: as §1
Mus musculus [11] = assay: Toxicity in Swiss Webster mouse at >36 mg/kg, ip; format: organism-based; conditions: in vivo; procedure, shortened: as §1
Drosophila = assay: as §2; conditions: concentration not given here; procedure, shortened: as §3

SMILES	IC50 [2] [nM]	Activity (Musca domestica [5]) [%]	LD50 (Musca domestica [6]) [mg/kg]	also measured
O=[N+]([O-])/N=C1\NCCN1Cc1ccc(Cl)nc1 [IMIDACLOPRID]	4.3	0	> 10	LD50 [1]: 45 mg/kg; IC50 [3]: 2600 nM; IC50 [4]: 3.6 nM
O=C(/N=c1\[nH]ccn1Cc1ccc(Cl)nc1)C(F)(F)F	7.7	–	> 10	–
CC1(C)C(C=C(Cl)Cl)C1C(=O)OCc1cccc(Oc2ccccc2)c1 (stereo unspecified) [PERMETHRIN]	–	–	–	LC50 (Culex quinquefasciatus [7]): 0.005 µg/mL (≈ 0.0128 µM); LC50 (Culex quinquefasciatus [8]): 0.16 µg/mL (≈ 0.409 µM)
Clc1ccc(C(c2ccc(Cl)cc2)C(Cl)(Cl)Cl)cc1 [CHLOROPHENOTHANE]	–	–	14	–
CNC(=O)Oc1ccccc1OC(C)C [PROPOXUR]	–	–	23	–
O=C(/N=c1\sccn1Cc1ccc(Cl)nc1)c1ccccn1	13	0	> 10	–
O=C(/N=c1\sccn1Cc1ccc(Cl)nc1)c1cccnc1	4.8	0	> 10	–
O=C(/N=c1\sccn1Cc1ccc(Cl)nc1)c1ccccc1	121	0	> 10	–
N#C/N=C1\SCCN1Cc1ccc(Cl)nc1 [THIACLOPRID]	2.7	19	> 10	LD50 [1]: 28 mg/kg; IC50 [3]: 860 nM; IC50 [4]: 11 nM; logP [9]: 1.26
CCOP(=S)(OCC)Oc1nc(Cl)c(Cl)cc1Cl [CHLORPYRIFOS]	–	–	2.1	–
O=C(/N=c1\sccn1Cc1ccc(Cl)nc1)c1ccc(Cl)nc1	41	0	> 10	–
O=C(/N=c1\sccn1Cc1ccc(Cl)nc1)c1cnccn1	1.5	0	> 10	LD50 [1]: > 24 mg/kg; IC50 [3]: 900 nM; Activity (Mus musculus [10]): 0%; IC50 [4]: 720 nM
O=C(/N=c1\sccn1Cc1ccc(Cl)nc1)C(F)(F)F	3.1	–	0.75	LD50 [1]: > 36 mg/kg; IC50 [3]: 500 nM; LC50 (Culex quinquefasciatus [7]): 0.012 µg/mL (≈ 0.0373 µM); IC50 [4]: 280 nM; Activity (Mus musculus [11]): 0%; LC50 (Culex quinquefasciatus [8]): 0.024 µg/mL (≈ 0.0746 µM)
O=C(/N=c1\sccn1Cc1ccc(Cl)nc1)c1ccc(Cl)cc1	> 30000	0	> 10	inhibition (Drosophila): 10%
O=C(/N=c1\sccn1Cc1ccc(Cl)nc1)c1ccncc1	10	0	> 10	–
CCOP(=S)(OCC)Oc1ccc([N+](=O)[O-])cc1 [PARATHION]	–	–	1.3	–
ClC1=C(Cl)[C@]2(Cl)[C@@H]3[C@@H]4C[C@@H]([C@H]5O[C@@H]45)[C@@H]3[C@@]1(Cl)C2(Cl)Cl [DIELDRIN]	–	–	0.75	–
